ChEMBL document CHEMBL4257503, “N-Acetyl-3-aminopyrazoles block the non-canonical NF-kB cascade by selectively inhibiting NIK” (Medchemcomm, 2018)

Key:
[1] = molecular target: T1, Inhibitor of nuclear factor kappa-B kinase subunit epsilon (Homo sapiens, UniProt Q14164); test: Inhibition of recombinant human full-length N-terminal GST-fused/His6-tagged IKKepsilon (M1 to V716 residues) expressed in Sf9 insect cells using ERLLDDRHDSGLDSMKDEE peptide as substrate measured after 60 mins by ADP-Glo kinase assay
T1 sequence (Q14164 whole entry): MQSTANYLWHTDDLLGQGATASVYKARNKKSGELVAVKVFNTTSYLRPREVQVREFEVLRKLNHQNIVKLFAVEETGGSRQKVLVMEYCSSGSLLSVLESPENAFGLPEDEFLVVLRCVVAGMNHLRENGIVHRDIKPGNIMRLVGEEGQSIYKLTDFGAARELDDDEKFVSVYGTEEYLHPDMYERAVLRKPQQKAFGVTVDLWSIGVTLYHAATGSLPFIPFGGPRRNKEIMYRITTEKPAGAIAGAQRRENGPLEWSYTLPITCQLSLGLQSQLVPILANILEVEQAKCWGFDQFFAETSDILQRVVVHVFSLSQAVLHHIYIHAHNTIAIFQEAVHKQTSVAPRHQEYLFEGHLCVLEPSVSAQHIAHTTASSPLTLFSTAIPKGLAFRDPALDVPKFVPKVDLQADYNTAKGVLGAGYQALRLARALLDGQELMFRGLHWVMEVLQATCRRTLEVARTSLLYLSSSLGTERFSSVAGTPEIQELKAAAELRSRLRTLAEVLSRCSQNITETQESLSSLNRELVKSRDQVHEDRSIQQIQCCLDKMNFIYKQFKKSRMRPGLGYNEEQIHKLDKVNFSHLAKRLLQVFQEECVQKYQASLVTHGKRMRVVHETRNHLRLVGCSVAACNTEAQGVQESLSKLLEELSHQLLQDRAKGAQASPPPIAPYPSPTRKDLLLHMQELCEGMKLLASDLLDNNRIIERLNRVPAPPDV

[2] = Cytotoxicity against human EJM cells assessed as cell viability at 25 uM after 6 hrs by CellTiter Glo luminescent assay relative to control; type: cell-based; details: read-out: Activity
Procedure, shortened: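 Cells seeded at 5 x 10^3 per well and exposed for 6 h to the compound (10, 25, 50 or 100 µM) or to DMSO vehicle. Viability was read as intracellular ATP by CellTiter Glo luminescence.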

[3] = molecular target: Calcium/calmodulin-dependent protein kinase kinase 1 (Homo sapiens, UniProt Q8N5S9); test: Inhibition of CAMKK1 (unknown origin)
[4] = molecular target: Death-associated protein kinase 1 (Homo sapiens, UniProt P53355); test: Inhibition of DAPK1 (unknown origin)
Chain of Death-associated protein kinase 1 (P53355 whole entry): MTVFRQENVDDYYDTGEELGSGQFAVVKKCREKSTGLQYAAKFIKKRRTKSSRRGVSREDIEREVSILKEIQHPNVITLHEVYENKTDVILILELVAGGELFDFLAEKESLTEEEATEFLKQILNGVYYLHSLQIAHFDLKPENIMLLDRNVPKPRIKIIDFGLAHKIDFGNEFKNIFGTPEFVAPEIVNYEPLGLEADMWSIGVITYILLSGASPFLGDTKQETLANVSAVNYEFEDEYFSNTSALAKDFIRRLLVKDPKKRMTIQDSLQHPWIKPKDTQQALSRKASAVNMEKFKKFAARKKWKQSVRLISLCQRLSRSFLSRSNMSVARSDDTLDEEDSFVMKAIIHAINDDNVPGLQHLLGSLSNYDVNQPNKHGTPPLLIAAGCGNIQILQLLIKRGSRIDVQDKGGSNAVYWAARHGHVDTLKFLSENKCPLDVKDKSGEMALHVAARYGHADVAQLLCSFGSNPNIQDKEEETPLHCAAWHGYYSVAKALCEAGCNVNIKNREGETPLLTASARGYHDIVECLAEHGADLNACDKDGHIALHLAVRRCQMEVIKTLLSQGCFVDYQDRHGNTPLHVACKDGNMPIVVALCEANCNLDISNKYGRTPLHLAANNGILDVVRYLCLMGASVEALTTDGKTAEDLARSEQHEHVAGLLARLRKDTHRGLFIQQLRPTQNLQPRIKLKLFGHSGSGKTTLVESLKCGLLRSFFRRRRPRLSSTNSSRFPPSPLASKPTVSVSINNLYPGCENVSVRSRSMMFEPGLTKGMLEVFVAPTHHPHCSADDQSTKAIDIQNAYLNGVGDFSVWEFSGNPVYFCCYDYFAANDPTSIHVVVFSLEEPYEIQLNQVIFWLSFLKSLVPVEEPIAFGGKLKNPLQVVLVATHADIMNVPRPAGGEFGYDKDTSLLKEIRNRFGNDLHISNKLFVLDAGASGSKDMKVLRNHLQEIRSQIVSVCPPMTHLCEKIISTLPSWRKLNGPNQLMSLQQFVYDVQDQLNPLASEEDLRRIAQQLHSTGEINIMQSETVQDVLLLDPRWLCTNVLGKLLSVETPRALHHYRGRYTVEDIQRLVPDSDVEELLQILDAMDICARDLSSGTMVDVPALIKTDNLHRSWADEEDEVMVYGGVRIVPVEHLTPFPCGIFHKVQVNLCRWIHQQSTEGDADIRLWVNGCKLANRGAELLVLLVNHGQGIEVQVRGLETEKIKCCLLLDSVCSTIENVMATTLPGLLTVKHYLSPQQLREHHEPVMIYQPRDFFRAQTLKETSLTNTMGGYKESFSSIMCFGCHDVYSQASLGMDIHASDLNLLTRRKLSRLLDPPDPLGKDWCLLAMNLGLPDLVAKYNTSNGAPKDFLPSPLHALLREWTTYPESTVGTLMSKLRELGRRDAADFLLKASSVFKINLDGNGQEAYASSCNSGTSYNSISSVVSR

Chain of Calcium/calmodulin-dependent protein kinase kinase 1 (Q8N5S9 whole entry): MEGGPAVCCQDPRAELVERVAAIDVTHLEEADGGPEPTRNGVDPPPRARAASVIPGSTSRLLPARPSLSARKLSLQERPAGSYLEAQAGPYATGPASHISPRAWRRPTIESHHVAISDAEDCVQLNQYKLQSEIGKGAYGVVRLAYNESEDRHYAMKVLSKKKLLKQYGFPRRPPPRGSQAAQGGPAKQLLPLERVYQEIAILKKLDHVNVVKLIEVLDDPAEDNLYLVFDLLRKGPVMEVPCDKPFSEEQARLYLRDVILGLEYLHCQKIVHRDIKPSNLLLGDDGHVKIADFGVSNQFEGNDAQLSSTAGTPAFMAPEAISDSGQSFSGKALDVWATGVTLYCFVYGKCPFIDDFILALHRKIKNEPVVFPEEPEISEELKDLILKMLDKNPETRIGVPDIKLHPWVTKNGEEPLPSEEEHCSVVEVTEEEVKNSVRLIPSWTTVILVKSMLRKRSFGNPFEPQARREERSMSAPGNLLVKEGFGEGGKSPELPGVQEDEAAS

SMILES: CC(=O)n1nc(C)c(-c2ccc(Cl)c(Cl)c2)c1N
- IC50 [1]: > 100 µM
- viability at 6 h, 25 µM [2]: ≥ 80%
- IC50 [3]: > 100 µM
- IC50 [4]: > 100 µM
